Results reported in PMC4460194 (Current Therapeutic Research, Clinical and Experimental, 2015).
Like-named read-outs stand apart in the source and are kept apart here.

Experiments:
[1] = assay type: in vivo, human (healthy Chinese volunteers); conditions: for Cav: 2 mg multiple dose
Outline: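 Healthy Chinese volunteers (18–27 years, BMI 19–24) took a 2-mg tablet of the test compound orally once daily for 6 days. Predose samples were taken on days 3–5. On day 6, samples were taken predose and from 0.25 to 48 h. Heparinised plasma was stored at –20°C and extracted into diethyl ether-dichloromethane. LC-MS/MS range was 0.287–287 ng/mL. Noncompartmental analysis; accumulation index = AUC(multiple-dose)/AUC(single-dose).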

[2] = did not convert to Pi-LAC; cited from earlier work
[3] = Single-dose pharmacokinetic study of pitavastatin calcium tablets; assay type: in vivo, human (healthy Chinese volunteers); conditions: for half-life / AUC(0-inf) / AUC(0-t) / Tmax / Vd / clearance / Cmax: human, plasma
Outline: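 Randomized 3-way crossover in healthy Chinese volunteers (6 male, 6 female) with 5-day washouts. Single oral 1, 2 or 4 mg tablets were given after a 12-h fast with 200 mL water; meals at 4 and 10 h. Venous samples were taken predose and from 0.25 to 36 h. Heparinised plasma was analysed by LC-MS/MS (0.287–287 ng/mL). Noncompartmental analysis: Cmax/Tmax observed; AUC0–t by linear trapezoidal rule; AUC0–∞ = AUC0–t + Ct/λ.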

[4] = system: albumin and alpha-1-acid glycoprotein; conditions: primarily to albumin and alpha-1-acid glycoprotein; cited from earlier work
[5] = animal studies, tissue distribution; cited from earlier work
[6] = OATP 388GA + 388GG mutant group vs 388AA wild-type group; cited from earlier work
[7] = Tolerability assessment; assay type: in vivo, human (healthy Chinese volunteers); conditions: single doses of 1 mg, 2 mg, or 4 mg and multiple doses of 2 mg once daily for 6 days, all subjects
[8] = Stability tests of the analyte in human plasma; assay type: in vitro ADME
[9] = multiple dose 2 mg once daily for 6 days, n = 11, mean (SD)

**Q.** Which results are given for `O=C(O)C[C@H](O)C[C@H](O)/C=C/c1c(C2CC2)nc2ccccc2c1-c1ccc(F)cc1` [pitavastatin]?
**A.** accumulation index (Cmax, multiple-dose/Cmax, single-dose) ([1]; 2 mg multiple dose vs 2 mg single dose, mean (SD)): 0.85 (0.23); accumulation index (AUC) ([1]; 2 mg multiple dose vs 2 mg single dose, ratio of AUC, mean (SD)): 0.98 (0.28); Cav ([1]; female (n = 6), mean (SD)): 11.65 (6.58) ng/mL; Cav ([1]; male (n = 5), mean (SD)): 10.32 (1.86) ng/mL; steady state of plasma pitavastatin concentration achieved ([1]; 2 mg once daily, day of multiple dosing): ~4 days; Cav (steady-state concentration) [1, 9]: 11.05 (4.85) ng/mL; Cmin (steady-state trough concentration) [1, 9]: 2.58 (0.92) ng/mL; stability in human plasma (conversion to Pi-LAC) [2]: stable; half-life ([3]; both, oral): ~10 h; AUC(0-inf) ([3]; both, oral, 1 mg): 206 ng·h/mL; AUC(0-t) ([3]; both, oral, 1 mg): 190 ng·h/mL; Tmax ([3]; both, oral, 1 mg): 0.63 h; Vd ([3]; both, oral, 1 mg): 79.9 L; clearance ([3]; both, oral, 1 mg): 84.8 mL/min; half-life ([3]; both, oral, 1 mg): 11 h; AUC(0-inf) ([3]; both, oral, 2 mg): 321 ng·h/mL; AUC(0-t) ([3]; both, oral, 2 mg): 308 ng·h/mL; Tmax ([3]; both, oral, 2 mg): 0.65 h; Vd ([3]; both, oral, 2 mg): 86.9 L; clearance ([3]; both, oral, 2 mg): 108 mL/min; half-life ([3]; both, oral, 2 mg): 9.52 h; AUC(0-inf) ([3]; both, oral, 4 mg): 828 ng·h/mL; AUC(0-t) ([3]; both, oral, 4 mg): 785 ng·h/mL; Tmax ([3]; both, oral, 4 mg): 0.79 h; Vd ([3]; both, oral, 4 mg): 72.5 L; clearance ([3]; both, oral, 4 mg): 85.5 mL/min; half-life ([3]; both, oral, 4 mg): 10.4 h; Tmax ([3]; both, po): ≤ 1 h; Cmax ([3]; both, po, 1 mg): 66.8 ng/mL; Cmax ([3]; both, po, 2 mg): 106 ng/mL; Cmax ([3]; both, po, 4 mg): 233 ng/mL; AUC(0-t) ([3]; female, oral, 1 mg): 204 ng·h/mL; Cmax ([3]; female, oral, 1 mg): 71 ng/mL; Tmax ([3]; female, oral, 1 mg): 0.67 h; Vd ([3]; female, oral, 1 mg): 73.3 L; clearance ([3]; female, oral, 1 mg): 77.5 mL/min; half-life ([3]; female, oral, 1 mg): 9.69 h; AUC(0-t) ([3]; female, oral, 2 mg): 330 ng·h/mL; Cmax ([3]; female, oral, 2 mg): 114 ng/mL; Tmax ([3]; female, oral, 2 mg): 0.67 h; Vd ([3]; female, oral, 2 mg): 87.5 L; clearance ([3]; female, oral, 2 mg): 102 mL/min; half-life ([3]; female, oral, 2 mg): 9.95 h; Cmax ([3]; female, oral, 4 mg): 253 ng/mL; Tmax ([3]; female, oral, 4 mg): 0.9 h; Vd ([3]; female, oral, 4 mg): 72.7 L; clearance ([3]; female, oral, 4 mg): 83 mL/min; half-life ([3]; female, oral, 4 mg): 11.8 h; AUC(0-t) ([3]; male, oral, 1 mg): 176 ng·h/mL; Cmax ([3]; male, oral, 1 mg): 62.6 ng/mL; Tmax ([3]; male, oral, 1 mg): 0.58 h; Vd ([3]; male, oral, 1 mg): 86.4 L; clearance ([3]; male, oral, 1 mg): 92 mL/min; half-life ([3]; male, oral, 1 mg): 12.3 h; AUC(0-t) ([3]; male, oral, 2 mg): 286 ng·h/mL; Cmax ([3]; male, oral, 2 mg): 98.4 ng/mL; Tmax ([3]; male, oral, 2 mg): 0.63 h; Vd ([3]; male, oral, 2 mg): 86.4 L; clearance ([3]; male, oral, 2 mg): 114 mL/min; half-life ([3]; male, oral, 2 mg): 9.08 h; AUC(0-t) ([3]; male, oral, 4 mg): 690 ng·h/mL; Cmax ([3]; male, oral, 4 mg): 209 ng/mL; Tmax ([3]; male, oral, 4 mg): 0.65 h; Vd ([3]; male, oral, 4 mg): 72.2 L; clearance ([3]; male, oral, 4 mg): 98.5 mL/min; half-life ([3]; male, oral, 4 mg): 8.72 h; correlation coefficient of dose-proportionality linear regression for AUC0−t ([3]; single dosing 1 mg, 2 mg, 4 mg): 0.92; correlation coefficient of dose-proportionality linear regression for AUC0−∞ ([3]; single dosing 1 mg, 2 mg, 4 mg): 0.91; correlation coefficient of dose-proportionality linear regression for Cmax ([3]; single dosing 1 mg, 2 mg, 4 mg): 0.86; protein binding ratio [4]: 96%; liver levels relative to plasma [5]: approximately 54 times; AUC higher than wild type [6]: about 80%; Cmax higher than wild type [6]: ~71%; oral elimination lower than wild type [6]: about 35%; tolerability [7]: well tolerated; stability in human plasma ([8]; after 3 freeze-thaw cycles (80°C to room temperature)): stable; stability in human plasma ([8]; at −20°C for 80 days): stable; stability of processed samples ([8]; processed samples at room temperature for 8 hours): stable
